{
  "source": "paper PMC7033594",
  "about": "(iScience, 2020)",
  "key": {"[1]": {"system": "PI(4,5)P2 biosensor in Arabidopsis suspension cells", "assay": "PI", "type": "cell-based", "settings": "50 µM ABA for 24h"}, "PLC activity": {"system": "PLC activity", "assay": "PLC activity in seedlings after ABA treatment", "type": "in vivo, Arabidopsis", "settings": "50 μM ABA for 24 h", "summary_of_the_method": "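Ten-day-old seedlings grown on MS agar were incubated 24 h in the dark in liquid half-strength MS with or without 50 µM ABA. PLC activity in seedling extracts was measured in triplicate with the EnzCheck direct PLC kit. Fluorescence was normalised to the kit's Bacillus cereus PC-PLC. Groups were compared by one-way ANOVA with Tukey's test.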"}, "[2]": {"molecular_target": "T1, AtTSPO-PIP2;7 interaction (Arabidopsis thaliana, UniProt O82245)", "T1 sequence (O82245 1-196)": "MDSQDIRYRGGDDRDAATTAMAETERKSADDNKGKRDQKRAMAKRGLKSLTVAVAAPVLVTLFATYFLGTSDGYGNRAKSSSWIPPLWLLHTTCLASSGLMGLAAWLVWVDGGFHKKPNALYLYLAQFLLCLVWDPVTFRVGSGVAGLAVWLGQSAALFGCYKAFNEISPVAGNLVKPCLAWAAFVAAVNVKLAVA", "T1 sequence (P93004 1-280 partner)": "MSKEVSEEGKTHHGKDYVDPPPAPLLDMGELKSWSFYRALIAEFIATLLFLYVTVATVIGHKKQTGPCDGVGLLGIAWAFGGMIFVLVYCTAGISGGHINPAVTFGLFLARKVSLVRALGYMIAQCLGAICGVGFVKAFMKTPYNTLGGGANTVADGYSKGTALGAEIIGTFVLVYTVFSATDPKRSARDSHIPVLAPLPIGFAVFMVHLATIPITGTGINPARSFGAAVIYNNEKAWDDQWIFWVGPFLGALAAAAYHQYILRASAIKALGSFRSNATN", "assay": "Microscale thermophoresis of YFP-PIP2", "type": "binding", "settings": "50 μM lipid in trans", "summary_of_the_method": "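The aquaporin (mVenus-tagged YFP-PIP2;7) was a DDM-solubilised microsomal fraction from transgenic Arabidopsis seedlings. It was titrated against a range of AtTSPO concentrations, with 50 µM PI(4,5)P2, phosphatidylcholine, or no lipid added. Buffer was 50 mM Tris pH 8.0, 200 mM NaCl, 10% glycerol, 2% DDM. YFP was read through the green filter. Normalised data from three experiments (mean ± SD) were fitted by non-linear regression.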"}, "mTSPO": {"molecular_target": "mTSPO (Mus musculus, UniProt P50637)", "sequence (P50637 whole entry)": "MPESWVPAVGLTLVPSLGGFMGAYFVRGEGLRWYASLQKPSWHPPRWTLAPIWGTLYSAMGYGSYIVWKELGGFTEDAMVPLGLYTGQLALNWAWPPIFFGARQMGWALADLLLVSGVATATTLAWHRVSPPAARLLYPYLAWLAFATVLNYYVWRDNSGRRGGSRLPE", "assay": "Protein-lipid overlay with purified mouse TSPO", "type": "binding", "summary_of_the_method": "(§1)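 Lipids were spotted on nitrocellulose and air-dried 1 h: PA from CHCl3, and PI3P, PI4P and PI(4,5)P2 from 2% DDM. Commercial PIP strips were also used. Membranes were blocked in 3% BSA in TBS-Tween, incubated with purified protein in blocking buffer for 3 h at room temperature, then probed with primary and HRP secondary antibodies and developed by ECL.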"}, "AtTSPO^Nter [3]": {"molecular_target": "T2, AtTSPO^Nter (Arabidopsis thaliana, UniProt O82245)", "T2 sequence (O82245 1-49)": "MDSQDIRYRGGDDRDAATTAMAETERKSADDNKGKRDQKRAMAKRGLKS", "assay": "Protein-lipid overlay with purified AtTSPO N-terminal peptide", "type": "binding", "summary_of_the_method": "as §1"}, "AtTSPO^Nter [4]": {"molecular_target": "T2, AtTSPO^Nter", "assay": "NMR 1H-15N HSQC titration of AtTSPO^Nter with lipids", "type": "binding"}, "full-length AtTSPO [5]": {"molecular_target": "T3, full-length AtTSPO (Arabidopsis thaliana, UniProt O82245)", "T3 sequence (O82245 1-196)": "T1 sequence (O82245 1-196)", "assay": "Microscale thermophoresis, PI", "type": "binding", "summary_of_the_method": "(§2)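 Microscale thermophoresis used His-tag labelling with RED-tris-NTA. Full-length or N-terminally truncated 10His protein from yeast was titrated against a PI(4,5)P2 concentration gradient in 50 mM Tris pH 8.0, 200 mM NaCl, 10% glycerol, 2% DDM and protease inhibitors. Laser power was 10, 20 or 40%. Values are mean ± SD of three experiments, with Kd from non-linear regression.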"}, "full-length AtTSPO [6]": {"molecular_target": "T3, full-length AtTSPO", "assay": "Protein-lipid overlay", "type": "binding", "summary_of_the_method": "as §1"}, "AtTSPO^ΔN [7]": {"molecular_target": "T4, AtTSPO^ΔN (Arabidopsis thaliana, UniProt O82245)", "T4 sequence (O82245 42-196)": "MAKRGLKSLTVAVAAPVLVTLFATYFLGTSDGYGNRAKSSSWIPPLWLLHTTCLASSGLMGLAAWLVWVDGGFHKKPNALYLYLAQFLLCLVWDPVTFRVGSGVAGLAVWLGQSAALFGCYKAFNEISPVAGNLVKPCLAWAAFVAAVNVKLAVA", "assay": "Microscale thermophoresis, PI", "type": "binding", "settings": "RED-tris-NTA label", "summary_of_the_method": "as §2"}, "[8]": {"molecular_target": "T5, N-terminal peptide (AtTSPO^Nter) (Arabidopsis thaliana, UniProt O82245)", "T5 sequence (O82245 1-49)": "T2 sequence (O82245 1-49)", "type": "binding", "settings": "thermophoresis; peptide labeled with NT-647-NHS; non-linear fitting", "summary_of_the_method": "(§3)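 Microscale thermophoresis was run on a Monolith NT115. Lysine residues of yeast-derived full-length protein or bacterially expressed N-terminal peptide were labelled with NT-647-NHS. Labelled protein was titrated against a PA concentration gradient in 50 mM Tris pH 8.0, 200 mM NaCl, 10% glycerol, 2% DDM and protease inhibitors. LED power was 100%. Kd came from non-linear fitting of normalised fluorescence.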"}, "AtTSPO^ΔN [9]": {"molecular_target": "T4, AtTSPO^ΔN", "assay": "Membrane-spotted PA gradient / PA pull-down with AtTSPO^ΔN", "type": "binding", "settings": "membrane-spotted gradient of PA", "summary_of_the_method": "as §1"}, "full-length AtTSPO [10]": {"molecular_target": "T3, full-length AtTSPO", "assay": "Microscale thermophoresis, phosphatidic acid titrated against full-length AtTSPO", "type": "binding", "settings": "protein labeled with NT-647-NHS, non-linear fitting", "summary_of_the_method": "as §3"}},
  "data": [
    {"compound": "CC1=CC(=O)CC(C)(C)[C@@]1(O)/C=C/C(C)=C\\C(=O)O", "note": "[ABA, abscisic acid]", "values": [
      {"measurement": "distribution of the PI(4,5)P2 biosensor", "setting": "[1]", "value": "partial redistribution of the PI(4,5)P2 biosensor from the PM to the cytosol"},
      {"measurement": "effect on PLC activity", "setting": "PLC activity; KO TSPO seedlings", "value": "no effect"},
      {"measurement": "increase of PLC activity", "setting": "PLC activity; OE TSPO seedlings", "value": "~4", "unit": "fold"},
      {"measurement": "enhancement of PLC activity compared with untreated samples", "setting": "PLC activity; WT seedlings", "value": "~20", "unit": "%"},
      {"measurement": "effect on PLC activity", "setting": "PLC activity; seedlings overexpressing N-terminally truncated AtTSPO", "value": "no effect"}
    ]},
    {"compound": "CCCCCCCC/C=C\\CCCCCCCC(=O)OC[C@H](COP(=O)(O)O[C@@H]1[C@H](O)[C@H](O)[C@@H](OP(=O)(O)O)[C@H](OP(=O)(O)O)[C@H]1O)OC(=O)CCCCCCC/C=C\\CCCCCCCC", "note": "[PI(4,5)P2, 1,2-dioleoyl-sn-glycero-3-phospho-(1’-myo-inositol-4’,5’-bisphosphate)]", "values": [
      {"measurement": "AtTSPO and Venus-PIP2;7 interaction", "setting": "[2]", "value": "clearly indicating a protein-protein interaction"},
      {"measurement": "binding to mTSPO", "setting": "mTSPO", "value": "did not bind"},
      {"measurement": "binding to N-terminal peptide of AtTSPO", "setting": "AtTSPO^Nter [3]", "value": "could bind"},
      {"measurement": "Kd", "setting": "AtTSPO^Nter [4]", "value": "~150", "unit": "µM"},
      {"measurement": "Kd", "setting": "full-length AtTSPO [5]", "value": "2300 ± 700", "unit": "µM"},
      {"measurement": "binding to purified full-length AtTSPO", "setting": "full-length AtTSPO [6]", "value": "could bind"},
      {"measurement": "binding to AtTSPO^ΔN", "setting": "AtTSPO^ΔN [7]", "value": "no binding was observed"}
    ]},
    {"compound": "PI3P", "values": [
      {"measurement": "binding to mTSPO", "setting": "mTSPO", "value": "bind"},
      {"measurement": "binding to N-terminal peptide of AtTSPO", "setting": "AtTSPO^Nter [3]", "value": "could bind"},
      {"measurement": "binding to purified full-length AtTSPO", "setting": "full-length AtTSPO [6]", "value": "could bind"}
    ]},
    {"compound": "PI4P", "values": [
      {"measurement": "binding to N-terminal peptide of AtTSPO", "setting": "AtTSPO^Nter [3]", "value": "could bind"},
      {"measurement": "binding to purified full-length AtTSPO", "setting": "full-length AtTSPO [6]", "value": "could bind"}
    ]},
    {"compound": "PI5P", "values": [
      {"measurement": "binding to N-terminal peptide of AtTSPO", "setting": "AtTSPO^Nter [3]", "value": "could bind"},
      {"measurement": "binding to purified full-length AtTSPO", "setting": "full-length AtTSPO [6]", "value": "could bind"}
    ]},
    {"compound": "PI(3,4)P2", "values": [
      {"measurement": "binding to purified full-length AtTSPO", "setting": "full-length AtTSPO [6]", "value": "bound all tested PIs except PI(3,4)P2"}
    ]},
    {"compound": "phosphatidic acid [PA]", "values": [
      {"measurement": "Kd", "setting": "[8]", "value": 3300, "unit": "µM"},
      {"measurement": "binding to AtTSPO^ΔN", "setting": "AtTSPO^ΔN [9]", "value": "could not bind"},
      {"measurement": "Kd", "setting": "full-length AtTSPO [10]", "value": 2100, "unit": "µM"},
      {"measurement": "binding to purified full-length AtTSPO", "setting": "full-length AtTSPO [6]", "value": "bound"}
    ]},
    {"compound": "phosphatidylcholine [PC]", "values": [
      {"measurement": "AtTSPO and Venus-PIP2;7 interaction", "setting": "[2]", "value": "no interaction"}
    ]},
    {"compound": "phosphatidylserine [PS]", "values": [
      {"measurement": "binding to purified full-length AtTSPO", "setting": "full-length AtTSPO [6]", "value": "bound"}
    ]}
  ]
}
